Assays:
[1] = test system: Micrococcus luteus; assay: Antibacterial activity against Micrococcus luteus ATCC 10240 after 20 hrs by broth microdilution assay; type: functional; details: ATCC 10240, 20 h
In short: (§1)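 Nutrient-broth overnight cultures diluted in 1% TSB; E. coli BL21AI 7.5 × 10^5 cells/well, M. luteus ATCC 10240 2 × 10^6 cells/well. Peptides serially 2-fold diluted in 1% TSB from 128 to typically 0.5 μg/mL. Incubation at 37 °C; A595 read after 20 ± 2 h. MIC is the lowest concentration with absorbance not above medium only. Triplicate.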

[2] = test system: Escherichia coli; assay: Antibacterial activity against Escherichia coli BL21 AI after 20 hrs by broth microdilution assay; type: functional; in short: as §1
[3] = Stability in 25% mouse serum assessed as half life at 75 ug/ml by MALDI-TOF-MS analysis; type: ADME, cell-free
In short: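 Peptide at 75 μg/mL final in pooled mouse serum (undiluted or 25% v:v aqueous), 37 °C. Triplicate aliquots taken at 0, 30, 60, 120 and 240 min and precipitated with 3% TCA on ice for 10 min. Supernatant neutralized with NaOH and analysed by RP-HPLC on C18 with TFA-containing gradient. Amounts expressed relative to 0 min; metabolites identified by MALDI-TOF-MS.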

[4] = test system: HeLa; assay: Cytotoxicity against human HeLa cells at 600 ug/ml after 24 hrs by MTT assay; type: cell-based
In short: (§2)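 HeLa (1.5 × 10^4/well, seeded overnight) or SH-SY5Y (2 × 10^4/well, differentiated 5 days with 10 μM trans-retinoic acid) in DMEM/Ham's F-12 with 5% or 15% FBS. Peptide added at 600 μg/mL for 24 h at 37 °C, 5% CO2. MTT 0.5 mg/mL for 4 h, then SDS/HCl for 16 h; A590 read against 650 nm. Normalized to PBS (100%); DMSO 12% as positive control.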

[5] = test system: SH-SY5Y; assay: Cytotoxicity against human SH-SY5Y cells at 600 ug/ml after 24 hrs by MTT assay; type: cell-based; in short: as §2

Compound	MIC [1]	MIC [2]	half-life at 75 ug/ml [3]	Activity [4]	Activity [5]
H-VDKPPYLPRPRPPRRIYN-OH	128 µg/mL	64 µg/mL			
H-VDKPPYLPRPRPPRRIYNNR-NH2	8 µg/mL	8 µg/mL			
H-VDKPPYLPRPHPPRRIYNNR-OH	32 µg/mL	64 µg/mL			
H-VDKPPYLPRPRPPRRIYNR-OH	64 µg/mL	32 µg/mL	< 30 min		
H-VDKPPYLPRPRPPRRIYNRN-OH	16 µg/mL	8 µg/mL			
H-VDKPPYLPRPRPPRRIYNNR-OH	16 µg/mL	8 µg/mL			
CC[C@H](C)[C@H](NC(=O)[C@H](Cc1ccc(O)cc1)NC(=O)[C@@H](NC(=O)[C@@H]1CCCN1C(=O)[C@H](CCCNC(=N)N)NC(=O)[C@H](CC(N)=O)NC(=O)[C@H](CC(N)=O)NC(=O)CN)C(C)C)C(=O)N1CCC[C@H]1C(=O)N[C@@H](CCC(N)=O)C(=O)N1CCC[C@H]1C(=O)N[C@@H](CCCNC(=N)N)C(=O)N1CCC[C@H]1C(=O)N1CCC[C@H]1C(=O)N[C@@H](Cc1cnc[nH]1)C(=O)N1CCC[C@H]1C(=O)N[C@@H](CCCNC(=N)N)C(=O)N[C@@H](CC(C)C)C(=O)O [APIDAECIN]				Non-toxic	Non-toxic
